Results as given in ChEMBL document CHEMBL4706730, “A Set of Highly Sensitive Sirtuin Fluorescence Probes for Screening Small-Molecular Sirtuin Defatty-Acylase Inhibitors” (ACS Med Chem Lett, 2021).
Numbered stars: 1 amine (or outer) side, 2 acyl side, 3 side chain; on linkers, the order of the positions; unused ones are H or OH. Square brackets hold non-standard residues; d marks the D form. Peptide text beside a SMILES is read from it. * marks the point of attachment. X1 = O=C(O)c1cc(NC(=S)*)ccc1-c1c2ccc(=O)cc-2oc2cc(O)ccc12; X2 = CN(CCC(=O)*)c1ccc(/N=N/c2ccc([N+](=O)[O-])cc2)cc1; Achc(trans-4) = O=C([C@H]1CC[C@H](N[*:1])CC1)[*:2]; X3 = CN(C)c1ccc(/N=N/c2ccc(CCC(=O)*)cc2)cc1

Legend:
[1] = biological target: NAD-dependent protein deacylase sirtuin-6 (Homo sapiens) (UniProt Q8N6T7); experiment: Binding affinity to SIRT6 (unknown origin) assessed as increase in fluorescence intensity at 2.5 uM measured at 5 mins interval for 1 hr in presence of NAD+ by fluorometric method relative to control
Chain of NAD-dependent protein deacylase sirtuin-6 (Homo sapiens) (Q8N6T7 whole entry): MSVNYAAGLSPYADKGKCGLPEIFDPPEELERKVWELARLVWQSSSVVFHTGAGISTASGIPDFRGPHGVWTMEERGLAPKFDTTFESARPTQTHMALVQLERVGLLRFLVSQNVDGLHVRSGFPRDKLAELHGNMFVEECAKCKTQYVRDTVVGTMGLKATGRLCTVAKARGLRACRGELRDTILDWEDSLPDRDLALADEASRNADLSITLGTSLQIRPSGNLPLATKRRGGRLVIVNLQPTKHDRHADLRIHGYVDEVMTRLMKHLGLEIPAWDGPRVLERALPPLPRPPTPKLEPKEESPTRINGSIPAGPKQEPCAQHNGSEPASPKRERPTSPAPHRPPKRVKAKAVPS
Procedure, shortened: (§1)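 Each FITC/quencher FRET peptide probe was incubated with recombinant SIRT1–7 in 96-well half-area plates at 37 °C for 1 h. The fluorescence increase is reported as a fold change, SIRT(+) signal over SIRT(−) signal, after 1 h.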

[2] = biological target: T1, NAD-dependent protein lipoamidase sirtuin-4, mitochondrial (Homo sapiens) (UniProt Q9Y6E7); experiment: Binding affinity to SIRT4 (unknown origin) assessed as increase in fluorescence intensity at 2.5 uM measured at 5 mins interval for 1 hr in presence of NAD+ by fluorometric method relative to control; procedure, shortened: as §1
T1 sequence (whole entry): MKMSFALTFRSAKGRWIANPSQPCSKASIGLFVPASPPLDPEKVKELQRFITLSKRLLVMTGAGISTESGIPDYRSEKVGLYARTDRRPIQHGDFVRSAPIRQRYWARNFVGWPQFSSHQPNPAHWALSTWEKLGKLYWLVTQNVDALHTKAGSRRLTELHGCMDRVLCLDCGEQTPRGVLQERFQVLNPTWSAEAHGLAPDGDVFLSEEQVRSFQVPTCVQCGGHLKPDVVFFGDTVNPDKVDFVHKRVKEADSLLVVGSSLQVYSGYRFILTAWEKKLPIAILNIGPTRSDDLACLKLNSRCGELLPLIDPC

[3] = biological target: T2, NAD-dependent protein deacetylase sirtuin-1 (Homo sapiens) (UniProt Q96EB6); experiment: Binding affinity to SIRT1 (unknown origin) assessed as increase in fluorescence intensity at 2.5 uM measured at 5 mins interval for 1 hr in presence of NAD+ by fluorometric method relative to control; procedure, shortened: as §1
T2 sequence (whole entry): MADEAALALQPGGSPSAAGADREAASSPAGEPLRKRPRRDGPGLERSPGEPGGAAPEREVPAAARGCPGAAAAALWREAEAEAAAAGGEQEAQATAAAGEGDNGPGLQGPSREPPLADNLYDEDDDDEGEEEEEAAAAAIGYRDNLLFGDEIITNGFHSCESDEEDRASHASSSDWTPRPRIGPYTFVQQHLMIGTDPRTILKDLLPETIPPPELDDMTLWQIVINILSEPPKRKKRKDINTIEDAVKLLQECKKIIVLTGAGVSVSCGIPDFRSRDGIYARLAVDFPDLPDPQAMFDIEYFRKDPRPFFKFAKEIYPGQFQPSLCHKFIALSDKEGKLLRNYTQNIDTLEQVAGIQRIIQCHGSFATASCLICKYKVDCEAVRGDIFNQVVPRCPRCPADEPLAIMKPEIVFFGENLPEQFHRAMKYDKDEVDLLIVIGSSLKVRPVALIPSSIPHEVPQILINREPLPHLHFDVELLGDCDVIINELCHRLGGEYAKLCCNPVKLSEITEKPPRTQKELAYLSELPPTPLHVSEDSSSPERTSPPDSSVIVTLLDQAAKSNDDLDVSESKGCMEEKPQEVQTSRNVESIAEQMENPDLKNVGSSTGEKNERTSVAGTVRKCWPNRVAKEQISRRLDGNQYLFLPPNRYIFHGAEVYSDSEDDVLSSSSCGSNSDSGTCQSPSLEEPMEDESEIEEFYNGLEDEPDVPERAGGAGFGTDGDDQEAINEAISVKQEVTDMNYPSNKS

[4] = biological target: NAD-dependent protein deacylase sirtuin-5, mitochondrial (Homo sapiens) (UniProt Q9NXA8); experiment: Binding affinity to SIRT5 (unknown origin) assessed as increase in fluorescence intensity at 2.5 uM measured at 5 mins interval for 1 hr in presence of NAD+ by fluorometric method relative to control; procedure, shortened: as §1
Chain of NAD-dependent protein deacylase sirtuin-5, mitochondrial (Homo sapiens) (Q9NXA8 37-310 limits assumed): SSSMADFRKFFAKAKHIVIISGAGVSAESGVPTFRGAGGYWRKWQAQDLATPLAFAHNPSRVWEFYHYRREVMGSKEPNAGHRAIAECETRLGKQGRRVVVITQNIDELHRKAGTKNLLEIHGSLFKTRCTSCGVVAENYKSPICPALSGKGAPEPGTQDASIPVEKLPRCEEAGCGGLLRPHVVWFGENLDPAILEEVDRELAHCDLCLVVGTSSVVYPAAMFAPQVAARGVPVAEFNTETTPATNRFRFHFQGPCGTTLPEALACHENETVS

[5] = biological target: T3, NAD-dependent protein deacetylase sirtuin-2 (Homo sapiens) (UniProt Q8IXJ6); experiment: Binding affinity to SIRT2 (unknown origin) assessed as increase in fluorescence intensity at 2.5 uM measured at 5 mins interval for 1 hr in presence of NAD+ by fluorometric method relative to control; procedure, shortened: as §1
T3 sequence (whole entry): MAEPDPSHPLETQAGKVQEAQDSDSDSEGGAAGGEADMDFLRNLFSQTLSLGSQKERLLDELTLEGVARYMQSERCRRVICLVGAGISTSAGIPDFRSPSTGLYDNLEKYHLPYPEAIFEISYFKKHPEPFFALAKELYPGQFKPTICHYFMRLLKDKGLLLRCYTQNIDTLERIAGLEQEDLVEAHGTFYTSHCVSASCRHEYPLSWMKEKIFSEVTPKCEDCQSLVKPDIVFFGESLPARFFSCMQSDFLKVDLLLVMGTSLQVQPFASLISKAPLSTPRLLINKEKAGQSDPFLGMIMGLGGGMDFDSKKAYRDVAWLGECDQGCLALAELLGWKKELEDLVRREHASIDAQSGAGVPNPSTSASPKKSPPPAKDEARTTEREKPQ

[6] = biological target: T4, NAD-dependent protein deacetylase sirtuin-7 (Homo sapiens) (UniProt Q9NRC8); experiment: Binding affinity to SIRT7 (unknown origin) assessed as increase in fluorescence intensity at 2.5 uM measured at 5 mins interval for 1 hr in presence of NAD+ by fluorometric method relative to control; procedure, shortened: as §1
T4 sequence (whole entry): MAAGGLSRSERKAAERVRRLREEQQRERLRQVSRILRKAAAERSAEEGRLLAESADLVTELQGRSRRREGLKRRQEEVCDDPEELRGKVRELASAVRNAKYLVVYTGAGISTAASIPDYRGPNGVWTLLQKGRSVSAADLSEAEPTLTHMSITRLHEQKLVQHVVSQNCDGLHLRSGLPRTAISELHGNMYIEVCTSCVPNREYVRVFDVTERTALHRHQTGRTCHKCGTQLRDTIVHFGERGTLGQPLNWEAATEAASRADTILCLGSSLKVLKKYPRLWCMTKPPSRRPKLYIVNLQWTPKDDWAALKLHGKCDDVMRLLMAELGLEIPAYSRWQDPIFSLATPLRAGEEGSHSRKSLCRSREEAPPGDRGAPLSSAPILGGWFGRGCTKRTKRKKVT

[7] = biological target: T5, NAD-dependent protein deacetylase sirtuin-3, mitochondrial (Homo sapiens) (UniProt Q9NTG7); experiment: Binding affinity to SIRT3 (unknown origin) assessed as increase in fluorescence intensity at 2.5 uM measured at 5 mins interval for 1 hr in presence of NAD+ by fluorometric method relative to control; procedure, shortened: as §1
T5 sequence (whole entry): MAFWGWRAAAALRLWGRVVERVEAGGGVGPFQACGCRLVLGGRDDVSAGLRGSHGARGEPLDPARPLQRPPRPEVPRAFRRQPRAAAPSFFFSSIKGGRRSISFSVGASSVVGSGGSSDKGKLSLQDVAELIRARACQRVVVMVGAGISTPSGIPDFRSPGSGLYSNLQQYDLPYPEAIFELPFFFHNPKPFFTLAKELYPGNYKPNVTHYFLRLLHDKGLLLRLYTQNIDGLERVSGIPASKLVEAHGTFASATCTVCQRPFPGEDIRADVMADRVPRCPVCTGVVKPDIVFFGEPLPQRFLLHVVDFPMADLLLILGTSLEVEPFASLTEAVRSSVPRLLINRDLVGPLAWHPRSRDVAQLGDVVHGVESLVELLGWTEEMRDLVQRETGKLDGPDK

Structure (SMILES) | fold change (FC) [1] | fold change (FC) [2] | fold change (FC) [3] | fold change (FC) [4] | fold change (FC) [5] | fold change (FC) [6] | fold change (FC) [7]
C[C@H](NC(=O)CNC(=O)CNC(=O)[C@H](CCCCN)NC(=O)[C@H]1CC[C@H](NC(=S)Nc2ccc(-c3c4ccc(=O)cc-4oc4cc(O)ccc34)c(C(=O)O)c2)CC1)C(=O)N[C@@H](CCCCNC(=O)CCN(C)c1ccc(/N=N/c2ccc([N+](=O)[O-])cc2)cc1)C(=O)N[C@@H](CCCNC(=N)N)C(=O)N[C@@H](Cc1c[nH]cn1)C(=O)N[C@@H](CCCNC(=N)N)C(=O)N[C@@H](CCCCN)C(N)=O | 2.55 | 1.04 | 14.7 | 1.07 | 10.3 | 1.09 | 
C[C@H](NC(=O)CNC(=O)CNC(=O)[C@H](CCCCN)NC(=O)[C@H]1CC[C@H](NC(=S)Nc2ccc(-c3c4ccc(=O)cc-4oc4cc(O)ccc34)c(C(=O)O)c2)CC1)C(=O)N[C@@H](CCCCNC(=O)CCc1ccc(/N=N/c2ccc(N(C)C)cc2)cc1)C(=O)N[C@@H](CCCNC(=N)N)C(=O)N[C@@H](Cc1c[nH]cn1)C(=O)N[C@@H](CCCNC(=N)N)C(=O)N[C@@H](CCCCN)C(N)=O | 1.33 | 0.93 | 12 | 1.07 | 5.45 | 1.03 | 
CC(=O)N[C@@H](CCC(N)=O)C(=O)N[C@H](C(=O)N[C@@H](C)C(=O)N[C@@H](CCCNC(=N)N)C(=O)N[C@@H](CCCCNC(=O)CCc1ccc(/N=N/c2ccc(N(C)C)cc2)cc1)C(=O)N[C@@H](CO)C(=O)N[C@H](C(=O)NCC(=O)NCC(=O)NCCCNC(=S)Nc1ccc(-c2c3ccc(=O)cc-3oc3cc(O)ccc23)c(C(=O)O)c1)[C@@H](C)O)[C@@H](C)O | 3.6 | 1.03 | 13.8 | 1.08 | 5.89 | 1.04 | 
C[C@H](NC(=O)CNC(=O)CNC(=O)[C@H]1CC[C@H](NC(=S)Nc2ccc(-c3c4ccc(=O)cc-4oc4cc(O)ccc34)c(C(=O)O)c2)CC1)C(=O)N[C@@H](CCCCNC(=O)CCc1ccc(/N=N/c2ccc(N(C)C)cc2)cc1)C(=O)N[C@@H](CCCNC(=N)N)C(=O)N[C@@H](Cc1c[nH]cn1)C(=O)N[C@@H](CCCNC(=N)N)C(N)=O | 1.05 | 0.92 | 10.9 | 1.03 | 4.72 | 1.01 | 5.45
C[C@H](NC(=O)[C@@H]1CCCN1C(=O)[C@H](C)NC(=O)[C@H]1CC[C@H](NC(=S)Nc2ccc(-c3c4ccc(=O)cc-4oc4cc(O)ccc34)c(C(=O)O)c2)CC1)C(=O)N1CCC[C@H]1C(=O)N[C@@H](CCCCNC(=O)CCN(C)c1ccc(/N=N/c2ccc([N+](=O)[O-])cc2)cc1)C(=O)N[C@@H](CCCCN)C(=O)NCC(=O)N[C@@H](CO)C(=O)N[C@@H](CCCCN)C(N)=O (X1-[Achc(trans-4)]APAPK(X2)KGSK-NH2) | 3.51 | 1.18 | 5 | 0.99 | 3.83 | 1.01 | 12.3
CC[C@H](C)[C@H](NC(=O)[C@H](CCCNC(=N)N)NC(=O)[C@H](Cc1ccccc1)NC(=O)[C@H](CC(N)=O)NC(=O)[C@H]1CC[C@H](NC(=S)Nc2ccc(-c3c4ccc(=O)cc-4oc4cc(O)ccc34)c(C(=O)O)c2)CC1)C(=O)N[C@@H](CCCCNC(=O)CCc1ccc(/N=N/c2ccc(N(C)C)cc2)cc1)C(=O)N[C@@H](CCCNC(=N)N)C(=O)N[C@@H](Cc1ccc(O)cc1)C(=O)N[C@@H](CO)C(=O)N[C@@H](CC(N)=O)C(N)=O (X1-[Achc(trans-4)]NFRIK(X3)RYSN-NH2) | 1.07 | 1.14 | 4.79 | 1.11 | 1.85 | 1.04 | 1.92
CC[C@H](C)[C@H](NC(=O)[C@H](CCCNC(=N)N)NC(=O)[C@H](Cc1ccc(O)cc1)NC(=O)[C@H](CC(=O)O)NC(=O)[C@H]1CC[C@H](NC(=S)Nc2ccc(-c3c4ccc(=O)cc-4oc4cc(O)ccc34)c(C(=O)O)c2)CC1)C(=O)N[C@@H](CCCCNC(=O)CCN(C)c1ccc(/N=N/c2ccc([N+](=O)[O-])cc2)cc1)C(=O)N[C@@H](CCCNC(=N)N)C(=O)N[C@@H](Cc1ccc(O)cc1)C(=O)N[C@@H](Cc1c[nH]cn1)C(=O)N[C@H](C(N)=O)[C@@H](C)O (X1-[Achc(trans-4)]DYRIK(X2)RYHT-NH2) | 1.19 | 1.25 | 5.85 | 1.15 | 6.97 | 1.05 | 26.7
C[C@H](NC(=O)[C@@H](NC(=O)[C@H](CCC(N)=O)NC(=O)[C@H]1CC[C@H](NC(=S)Nc2ccc(-c3c4ccc(=O)cc-4oc4cc(O)ccc34)c(C(=O)O)c2)CC1)[C@@H](C)O)C(=O)N[C@@H](CCCNC(=N)N)C(=O)N[C@@H](CCCCNC(=O)CCN(C)c1ccc(/N=N/c2ccc([N+](=O)[O-])cc2)cc1)C(=O)N[C@@H](CO)C(=O)N[C@H](C(=O)NCC(=O)NCC(=O)O)[C@@H](C)O | 9.38 | 1.2 | 6.06 | 1.07 | 4.06 | 1.04 | 
